We go through 24 compounds from ChEMBL document CHEMBL4396921, “Synthesis and Biological Activity of Peptide α-Ketoamide Derivatives as Proteasome Inhibitors” (ACS Med Chem Lett, 2019).

Residues, ends and D or L forms follow the SMILES beside them. *: point of attachment. Cbz = O=C(OCc1ccccc1)*

In test [1] the target is T1, Proteasome Macropain subunit MB1 (Homo sapiens, UniProt P28074).
T1 sequence (P28074 whole entry): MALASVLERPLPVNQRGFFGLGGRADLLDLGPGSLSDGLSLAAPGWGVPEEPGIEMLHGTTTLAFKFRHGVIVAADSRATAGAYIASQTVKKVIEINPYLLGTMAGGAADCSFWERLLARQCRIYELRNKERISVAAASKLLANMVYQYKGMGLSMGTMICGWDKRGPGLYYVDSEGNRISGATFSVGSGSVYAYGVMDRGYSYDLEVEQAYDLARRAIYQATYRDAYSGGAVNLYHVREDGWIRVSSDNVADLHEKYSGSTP
Description: Inhibition of 20S proteosome beta 5 purified from human HCT116 cells using Suc-LLVY-AMC as substrate incubated for 30 to 120 mins by fluorimetry. In a few lines:
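Semipurified proteasomes were pretreated with compound at 0.01–100 μM in activity buffer. Fluorogenic AMC substrates were used: Z-LLE-AMC for PGPH (β1), Boc-LRR-AMC for T-L (β2) and Suc-LLVY-AMC for ChT-L (β5). IC50 reported as mean ± SEM of three independent experiments.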

For test [2], the system named is HCT-116. Description: Antiproliferative activity against human HCT116 cells assessed as reduction in cell viability incubated for 72 hrs by MTT assay. The format is functional, cell-based. To be noted: HCT-116, 72 h. In outline:
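HCT116 human colorectal carcinoma cells exposed to compounds at 0.1–100 μM. IC50 for proliferation reported as mean ± SEM of three independent experiments.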

Test [3] relates to HCT-116. Description: Induction of apoptosis in human HCT116 cells assessed as early apoptotic cells at 1 uM incubated for 72 hrs by annexin-V FITC and propidium iodide staining based flow cytometry relative to control. The test is classed as functional. In a few lines:
(§1)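 HCT116 tumour cells cultured 48 or 72 h with or without compound at 1 μM. Cells were stained with Annexin V and propidium iodide. Annexin V+/PI− was scored as early apoptotic and Annexin V+/PI+ as late apoptotic. Percentages of cells were read from dot plots, with three experiments run.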

In test [4] the test system is HCT-116. Kind of test: Induction of apoptosis in human HCT116 cells assessed as viable cells at 1 uM incubated for 48 hrs by annexin-V FITC and propidium iodide staining based flow cytometry relative to control. The test is classed as functional. The conditions noted are these: HCT-116, 48 h, read-out: Activity. In a few lines:
as §1

Test [5] is filed under the species Homo sapiens. Description: Selectivity ratio of IC50 of 20S proteosome beta 2 purified from human HCT116 cells to IC50 of 20S proteosome beta 5 purified from human HCT116 cells.
Test [6] deals with HCT-116. Description: Induction of apoptosis in human HCT116 cells assessed as viable cells at 1 uM incubated for 72 hrs by annexin-V FITC and propidium iodide staining based flow cytometry relative to control. The test is classed as functional. The conditions noted are these: HCT-116, 72 h, read-out: Activity. In outline:
as §1
(A flow cytometer gives signals particle by particle.)

Test [7] deals with HCT-116. Description: Induction of apoptosis in human HCT116 cells assessed as late apoptotic cells at 1 uM incubated for 72 hrs by annexin-V FITC and propidium iodide staining based flow cytometry relative to control. The test is classed as functional. In a few lines: as §1
In test [8] the test system is HCT-116. Kind of test: Induction of apoptosis in human HCT116 cells assessed as necrotic cells at 1 uM incubated for 72 hrs by annexin-V FITC and propidium iodide staining based flow cytometry relative to control. The test is classed as functional. In a few lines:
as §1

Test [9] deals with HCT-116. Kind of test: Induction of apoptosis in human HCT116 cells assessed as early apoptotic cells at 1 uM incubated for 48 hrs by annexin-V FITC and propidium iodide staining based flow cytometry relative to control. The test is classed as functional. In outline: as §1
For test [10], the species on record is Homo sapiens. Kind of test: Selectivity ratio of IC50 of 20S proteosome beta 1 purified from human HCT116 cells to IC50 of 20S proteosome beta 5 purified from human HCT116 cells.
For test [11], the system named is HCT-116. Description: Induction of apoptosis in human HCT116 cells assessed as late apoptotic cells at 1 uM incubated for 48 hrs by annexin-V FITC and propidium iodide staining based flow cytometry relative to control. The test is classed as functional. In a few lines:
as §1

The subject of test [12] is HCT-116. Description: Induction of apoptosis in human HCT116 cells assessed as necrotic cells at 1 uM incubated for 48 hrs by annexin-V FITC and propidium iodide staining based flow cytometry relative to control. The test is classed as functional. In a few lines:
as §1

The species named for test [13] is Homo sapiens. Description: Selectivity index, ratio of IC50 of 20S proteosome beta 1 purified from human HCT116 cells to IC50 of 20S proteosome beta 2 purified from human HCT116 cells.
Test [14] is filed under the species Homo sapiens. Description: Selectivity index, ratio of IC50 of 20S proteosome beta 5 purified from human HCT116 cells to IC50 of 20S proteosome beta 2 purified from human HCT116 cells.

One may read the IC50 as the point on the concentration scale where inhibition reaches its midpoint. In test [1], `CC(C)C[C@H](NC(=O)OCc1ccccc1)C(=O)N[C@@H](Cc1cccc2ccccc12)C(O)C(=O)NCc1ccccc1` (stereo not given in full) registered a half-inhibitory concentration (IC50) greater than 100 µM.
Still for that read-out and setting: then `CC(C)C[C@H](NC(=O)OCc1ccccc1)C(=O)N[C@@H](CC(C)C)C(=O)N[C@@H](CC(C)C)C(O)C(=O)N1CCOCC1` (stereo not given in full), with greater than 100 µM; and `CC(C)C[C@H](NC(=O)OCc1ccccc1)C(=O)N[C@@H](CC(N)=O)C(O)C(=O)NCc1ccccc1` (stereo not given in full), with greater than 100 µM.
As to `CC(C)C[C@H](NC(=O)OCc1ccccc1)C(=O)N[C@@H](CC(C)C)C(=O)N[C@@H](CC(C)C)C(=O)C(=O)N1CCOCC1`, in test [1], 0.48 µM corresponded to half-maximal inhibition (IC50).
On the same count and under the same terms, for `CC(C)C[C@H](NC(=O)OCc1ccccc1)C(=O)N[C@@H](Cc1ccc(O)cc1)C(O)C(=O)NCc1ccccc1` (stereo not given in full) the value was 70.4 µM.
Still for that read-out and setting: for `CC(C)C[C@H](NC(=O)OCc1ccccc1)C(=O)N[C@@H](CC(C)C)C(=O)N[C@@H](CC(C)C)C(O)C(=O)NCc1ccc(F)cc1` (stereo not given in full) the value was greater than 100 µM.
Take `CC(C)C[C@H](NC(=O)OCc1ccccc1)C(=O)N[C@@H](CC(C)C)C(=O)N[C@@H](CC(C)C)C(=O)C(=O)Nc1cccc2ccccc12`: the IC50 in [1] was 0.007 µM; in test [2] it was less than 0.1 µM. For the same compound, the Activity worked out at 11.3% in [3]; 59.4% in [7]; 2.29% in test [8]; 22.6% in test [9]; 29.5% in [11]; 2.77% in [12]. Besides, the viability at 1 µM is 45.1% in test [4] and 27.1% in [6]. Moreover, the Ratio IC50 in test [5] is greater than 14200; in test [10], 8200.
Regarding `CC(C)CNC(=O)C(=O)[C@H](CC(C)C)NC(=O)[C@H](CC(C)C)NC(=O)[C@H](CC(C)C)NC(=O)OCc1ccccc1`, the values for the IC50 in test [1] and in test [2] were 0.012 µM and 0.81 µM, respectively. For the same compound, the Activity in test [3] was 10.5%; in test [7], 38.8%; in test [8], 1.91%; in test [9], 20.7%; in test [11], 22.3%; in [12], 1.53%. In addition, the viability at 1 µM in test [4] was found to be 55.4%; in test [6] it was 48.8%.
For `CC(C)CNC(=O)C(O)[C@H](CC(C)C)NC(=O)[C@H](CC(C)C)NC(=O)[C@H](CC(C)C)NC(=O)OCc1ccccc1` (stereo not given in full), the IC50 in test [1] is greater than 100 µM.
For the compound `CC(C)C[C@H](NC(=O)OCc1ccccc1)C(=O)N[C@@H](CC(C)C)C(=O)N[C@@H](CC(C)C)C(=O)C(=O)NCc1ccccc1`, the values for the IC50 in test [1] and in [2] were 0.014 µM and 0.78 µM, respectively.
Turning to `CC(C)C[C@H](NC(=O)OCc1ccccc1)C(=O)N[C@@H](CC(C)C)C(=O)C(=O)NCc1ccccc1`, the figures for the IC50 in [1] and in test [2] were 0.92 µM and 8.6 µM, respectively.
`CC(C)C[C@H](NC(=O)OCc1ccccc1)C(=O)N[C@@H](CC(C)C)C(=O)N[C@@H](CC(C)C)C(O)C(=O)Nc1cccc2ccccc12` (stereo not given in full) showed an IC50 in [1] of 8.1 µM.
On to `CC(C)C[C@H](NC(=O)OCc1ccccc1)C(=O)N[C@@H](CC(C)C)C(=O)N[C@@H](CC(C)C)C(O)C(=O)NCc1ccccc1` (stereo not given in full), for which the IC50 in [1] worked out at 0.53 µM.
The compound `CC(C)C[C@H](NC(=O)OCc1ccccc1)C(=O)N[C@@H](Cc1ccccc1)C(O)C(=O)NCc1ccccc1` (stereo not given in full) displayed an IC50 in test [1] greater than 100 µM.
With `CC(C)C[C@H](NC(=O)OCc1ccccc1)C(=O)N[C@@H](CC(N)=O)C(=O)C(=O)NCc1ccccc1`, the IC50 in [1] was greater than 100 µM.
Compound `CC(C)C[C@H](NC(=O)OCc1ccccc1)C(=O)N[C@@H](C(C)C)C(O)C(=O)NCc1ccccc1` (stereo not given in full) came in with an IC50 in [1] of 82.1 µM.
As for `CC(C)C[C@H](NC(=O)OCc1ccccc1)C(=O)N[C@@H](CC(C)C)C(O)C(=O)NCc1ccccc1` (stereo not given in full), the midpoint of inhibition in test [1], the IC50, lay at 50.2 µM.
Consider `CC(C)C[C@H](NC(=O)OCc1ccccc1)C(=O)N[C@@H](CC(C)C)C(=O)N[C@@H](CC(C)C)C(=O)C(=O)N1CCc2ccccc2C1`, for which the IC50 in [1] worked out at 0.77 µM.
In [1], `CC(C)C[C@H](NC(=O)OCc1ccccc1)C(=O)N[C@H](C(=O)C(=O)NCc1ccccc1)C(C)C` came in with an IC50 of 63.3 µM. For the same compound, the Ratio IC50 was 7 in [13] and 30 in test [14].
`CC(C)C[C@H](NC(=O)OCc1ccccc1)C(=O)N[C@@H](CC(C)C)C(=O)N[C@@H](CC(C)C)C(O)C(=O)N1CCc2ccccc2C1` (stereo not given in full) registered an IC50 in test [1] greater than 100 µM.
Regarding `CC(C)C[C@@H](C=O)NC(=O)[C@H](CC(C)C)NC(=O)[C@H](CC(C)C)NC(=O)OCc1ccccc1` [MG-132] (Cbz-Leu-Leu-Leu-aldehyde), the IC50 in test [2] worked out at 0.82 µM.
For the compound `CC(C)C[C@H](NC(=O)OCc1ccccc1)C(=O)N[C@@H](CC(C)C)C(=O)N[C@@H](CC(C)C)C(=O)C(=O)NCc1ccc(F)cc1`, the IC50 in [1] was 0.056 µM; in [2], 0.93 µM.
As for `CC(C)C[C@H](NC(=O)OCc1ccccc1)C(=O)N[C@@H](Cc1ccccc1)C(=O)C(=O)NCc1ccccc1`, inhibition in test [1] was half-maximal at 51.1 µM (IC50).
Regarding `CC(C)C[C@H](NC(=O)OCc1ccccc1)C(=O)N[C@@H](Cc1ccc(O)cc1)C(=O)C(=O)NCc1ccccc1`, the 50% inhibitory concentration (IC50) in [1] was 12.4 µM; in test [2] it was greater than 100 µM.
